From PubChem BioAssay
M5 ag: CHRM5 agonism in calcium assay | activation, % at 3 µM | CHO-K1 hM5 cells, Fluo-8 calcium fluorescence; 0% DMSO wells, 100% maximal acetylcholine response | P08912 | AID 624037 | 360,000 compounds, 0.19% hits;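 active = activation above the run's mean over test compounds plus 3 SD, cut at about 23% in these data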;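 also: signal is peak over basal fluorescence ratio across the kinetic read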
Target sequence (P08912 whole entry, looked up): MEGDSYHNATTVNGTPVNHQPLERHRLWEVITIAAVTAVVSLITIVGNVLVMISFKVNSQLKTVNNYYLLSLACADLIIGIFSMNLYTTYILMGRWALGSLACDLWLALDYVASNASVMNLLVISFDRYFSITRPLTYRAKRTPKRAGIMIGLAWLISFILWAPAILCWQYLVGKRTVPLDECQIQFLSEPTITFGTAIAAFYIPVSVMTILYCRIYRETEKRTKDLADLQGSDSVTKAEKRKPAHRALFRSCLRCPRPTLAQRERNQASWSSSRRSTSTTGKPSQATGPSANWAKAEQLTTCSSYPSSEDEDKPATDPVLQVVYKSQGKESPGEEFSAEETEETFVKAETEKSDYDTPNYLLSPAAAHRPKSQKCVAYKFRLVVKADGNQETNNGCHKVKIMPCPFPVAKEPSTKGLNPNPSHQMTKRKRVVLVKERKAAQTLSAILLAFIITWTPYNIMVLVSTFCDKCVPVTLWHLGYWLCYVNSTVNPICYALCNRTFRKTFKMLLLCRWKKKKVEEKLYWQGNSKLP
CHRM1 agonist: agonists of human M1 muscarinic receptor; P11229; CHO-K1 hM1, Fluo-8 calcium fluorescence, agonist mode; 0% DMSO, 100% acetylcholine EC100; activation, % at 3 µM; 360,000 compounds, 0.33% hits; AID 588814;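 active = activation above the run's mean compound activation plus 3 SD, cut at about 16% in these data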;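 also: peak over basal fluorescence ratio within a 140 s kinetic read after compound addition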
CHRM5 PAM: positive allosteric modulators of human muscarinic M5 receptor; 360,000 compounds, 0.3% hits; CHO-K1 hM5, Fluo-8 calcium, ACh EC20 PAM; 0% = ACh EC20, 100% = ACh EC100; activation, % at 3 µM;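 active = activation above the run cutoff, the mean activation of all test compounds plus 3 SD, cut at about 18% in these data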
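Test system: CHO-K1 hM5 cells / Doses: single-point, 3 µM nominal / Times: Post-acetylcholine fluorescence recording 140 s / Technique: Fluo-8 calcium fluorescence / Measure: Max/basal fluorescence ratio as % of EC20–EC100 ACh window / Benchmarks: low control EC20 acetylcholine (0%), high control EC100 acetylcholine (100%) / Replicates: one well per compound, no replicates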
CHRM5 antagonist: blocks acetylcholine activation of human M5 receptor; 360,000 compounds, 0.59% hits; AID 624040; inhibition, % at 3 µM; CHO-hM5 cells, Fluo-8 calcium fluorescence, ACh EC80; P08912;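 active = inhibition above a per-plate cutoff, the mean of that plate's test compounds plus 3 SD, cut at about 27% in these data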;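 also: 0% = acetylcholine EC80 with DMSO and 100% = DMSO without agonist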
M1 PAM: positive allosteric modulators of human M1 muscarinic receptor; AID 588819; P11229; 360,000 compounds, 0.088% hits; activation, % at 3 µM; CHO-K1 hM1, Fluo-8 calcium fluorescence, ACh EC20; 0% = ACh EC20, 100% = maximal ACh; in the data active = activation above about 19%, passing the limit was not always enough
CHRM1 antagonist: blocks human M1 muscarinic receptor; inhibition, % at 3 µM; P11229; 360,000 compounds, 1.3% hits; AID 588852; CHO-K1 hM1, Fluo-8 calcium fluorescence, ACh EC80 antagonist;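 active = percent inhibition above its own plate's cutoff, namely the mean of that plate's compound wells plus 3 SD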;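 also: peak over basal fluorescence ratio during 140 s after agonist addition; 0% = ACh EC80 plus DMSO and 100% = DMSO alone without agonist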
An asterisk follows results filed as active; . = not tested or not shown. Most compounds without a hit are left out; they make up all but 2.1% or so of the library.

SMILES	M5 ag	CHRM1 agonist	CHRM5 PAM	CHRM5 antagonist	M1 PAM	CHRM1 antagonist
CCOc1ccccc1C(=O)Oc1ccc2ccc(=O)oc2c1	-8	-8	-3	11	6	-11
COc1cccc(OC)c1CN1CCCC(C(=O)c2ccccc2SC)C1 (configuration not stated)	-12	-6	0	6	-4	3
COc1ccccc1NC(=O)c1cc2cc(Br)ccc2cc1O	6	-3	-18	37*	-16	32
N=C1/C(=C\c2coc3ccccc3c2=O)C(=O)N=C2SC(c3ccncc3)=NN12	65*	51*	-34	51*	-21	58*
CCNC(=O)CC1C(=O)N(CC)C(=S)N1NC(=O)c1ccccc1 (configuration not stated)	1	-4	28*	29*	14	-9
Cc1ccccc1OCCCN1C(=O)C(=O)c2cccc(C)c21	26*	22*	-3	1	7	-11
CCCC(C)c1nnc(NC(=O)C2CCCO2)s1 (configuration not stated)	-7	-12	-12	5	-27	55*
Cc1ccccc1-c1cccc([C@@H]2C[C@H]3C(CN2)CON3C)c1 (some centres not stated)	-1	-10	1	4	-2	1
Cc1ccc(Nc2nc(NCc3ccccc3)nc3ccsc23)c(C)c1	12	16	-23	32*	-24	55*
CCOC(=O)N1CCN(C(=O)c2ccc3c(=O)n(CCOC)c(=O)[nH]c3c2)CC1	-1	-5	-6	2	-8	28*
CN(Cc1ccccc1)c1nc2c(c(=O)n(C)c(=O)n2C)n1CCCc1ccccc1	-5	-3	-16	13	-17	34*
O=[N+]([O-])c1ccc(COc2ccc(CNc3ccccc3)cc2)cc1	-6	-10	-13	5	-23	26*
Nc1[nH]c(C(=O)c2ccccc2)c(-c2ccc(Cl)cc2Cl)c1C(=O)c1ccc(Cl)c(Cl)c1	2	.	0	1	.	.
CCO[C@H]1OC(C(=O)N2CCOCC2)=C[C@@H](c2ccc(Br)cc2)[C@@H]1CCCO	3	-5	-2	11	9	-5
C[C@H](NC(=O)[C@@H]1Cc2ccccc2CN1)C(=O)Nc1ccc2c(c1)OCCO2	-3	-6	20*	-21	5	-9
COc1ccc(CCn2c(N)cc(=O)[nH]c2=S)cc1OC	-3	0	-10	8	7	-26
OC[C@H]1O[C@@H](c2nc3ccc(-c4nc(-c5ccc(Br)cc5)no4)cc3[nH]2)C[C@@H]1O	19	16*	-5	6	23	-14
O=C1Nc2ccccc2C(=O)N2[C@H](c3ccc(F)cc3)[C@@H]3C(=O)N(Cc4ccccc4)C(=O)[C@@H]3[C@H]12	4	36*	-1	7	8	16
COc1ccc(C(=O)OCC(=O)NC2CC2)cc1S(=O)(=O)N(C)Cc1ccccc1	1	-5	3	0	10	-12
CCOC(=O)CNC(=O)C1(c2ccccc2)CCCC1	-1	-2	2	-4	15	-7
Nc1nc(N)c(N=O)c(Nc2cccc(Cl)c2)n1	45*	.	-1	-7	.	.
Fc1ccc(NC(=S)N2CCCN(c3ccc(C(F)(F)F)cn3)CC2)c(F)c1	10	3	-20	21	-14	34*
Cc1cc(=O)[nH]c2cc(Cl)ccc12	0	-3	5	0	4	5
CC(=O)N1CCN(Cc2nc3cc(NC(=O)c4ccc(Cl)cc4)ccc3n2C)CC1	-1	3	-1	-1	15	-7
CCCCc1ccc(NC(=O)CSc2nc(=O)n(CCN(CC)CC)c3c2CCCC3)cc1	-10	-8	-13	12	-26	66*
S=C(NCCCN1CCOCC1)N(Cc1ccccc1)Cc1ccccc1	-8	-11	-15	31*	-15	2
CCCCN(C(=O)CCC(=O)Nc1cc(C)on1)C(C(=O)NC1CCCC1)c1ccc(F)cc1 (configuration not stated)	-1	2	20*	-13	20	-17
COc1cccc(C(=O)C2CCCN(C/C=C/c3ccccc3OC)C2)c1 (configuration not stated)	-9	-8	-14	23	-17	21
Cc1cc(C)c(S(=O)(=O)NC2CCN(Cc3ccccc3)CC2)c(C)c1	-6	-5	0	1	2	-3
